The results in this text go back to ChEMBL document CHEMBL1156771, “Synthesis and antimalarial evaluation of 1, 3, 5-trisubstituted pyrazolines” (Eur J Med Chem, 2010).

Calls of active or inactive are those of the source. No cut-off for these calls is given here.

A short description of data set [1]: Selectivity ratio, CC50 for human HeLa cells to IC50 for Plasmodium falciparum RKL09. Format: ADME, cell-based. The note with it: read-out: Ratio CC50/IC50. In a few lines:
(§1)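 The IC50 came from sorbitol-synchronized ring-stage cultures at 1–1.5% parasitemia in human B+ erythrocytes in RPMI-1640/HEPES with 10% AB+ serum, given two-fold dilutions (ethanol ≤0.5% final). Cultures ran 24 h at 37 °C in duplicate, and schizonts per 100 asexual parasites were counted on Giemsa smears.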

Data set [2] can be described thus: Inhibition of beta-hematin formation by BHIA assay. Format: functional. The gist of the method:
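Compounds (6 to 0.3 mM) were incubated with hematin in the presence of glacial acetic acid at 37 °C for 24 h. Water or ethanol served as controls. The pellet was washed with DMSO to remove unconverted hematin, and the remaining β-hematin was dissolved in 0.1 N NaOH. Absorbance was read at 405 nm to derive BHIA50.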

Data set [3] in a line: Selectivity ratio of CC50 for human HeLa cells to IC50 for Plasmodium falciparum MRC-02. The note with it: read-out: Ratio CC50/IC50. It counts as ADME, cell-based. The gist of the method: as §1
In data set [4] the test system is Plasmodium falciparum. Briefly: Antiplasmodial activity against chloroquine-sensitive Plasmodium falciparum MRC-02 infected in human erythrocyte assessed as inhibition of schizont maturation after 24 hrs. It counts as functional, organism-based. The note with it: MRC-02, 24 h. In a few lines:
(§2)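 Sorbitol-synchronised ring-stage culture in human B+ erythrocytes, in RPMI-1640 with 25 mM HEPES, 10% AB+ serum and 0.2% bicarbonate under 5% CO2. Parasitaemia was set at 1–1.5%. Cultures were exposed to two-fold serial dilutions for 24 h at 37 °C (ethanol ≤0.5% final), duplicate wells per dose. Schizonts per 100 asexual parasites were counted on Giemsa smears. Inhibition = (1−Nt/Nc)×100.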

Data set [5] relates to Plasmodium falciparum. Briefly: Antiplasmodial activity against chloroquine-resistant Plasmodium falciparum RKL09 infected in human erythrocyte assessed as inhibition of schizont maturation after 24 hrs. Conditions: RKL09, 24 h. Format: functional, organism-based. The gist of the method: as §2
Data set [6] in a line: Cytotoxicity against human HeLa cells after 72 hrs by neutral red uptake assay. Format: cell-based. The gist of the method:
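HeLa cells grown in EMEM with 10% FBS were seeded at 2×10^3 per well and left overnight at 37 °C, 5% CO2. They were exposed to two-fold serial dilutions from DMSO stocks (DMSO ≤0.1%) in duplicate for 72 h. Cells were fixed in glutaraldehyde, stained with 0.2% neutral red and lysed in acid ethanol, then read at 550 nm against DMSO controls. The value reported is MNTD, the highest concentration giving 100% survival.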

The test system of data set [7] is Plasmodium berghei. Briefly: Antimalarial activity against Plasmodium berghei ANKA infected in Swiss albino mice (Mus musculus) assessed as suppression of parasitemia at 8 mg/kg/day, perorally for 4 days. It counts as functional. The note with it: route oral. The gist of the method:
(§3)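 Peters' 4-day suppressive test in male Swiss albino mice (18–20 g), five per group. Mice were infected intraperitoneally with about 30% P. berghei-infected donor erythrocytes, then dosed orally 4 h later and on days 0–3. Controls received the suspending solvent. Giemsa-stained tail smears were read on days 4 and 7; % suppression was calculated against controls. Survival was followed for 28 days for MST.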

Data set [8] concerns Plasmodium berghei. Briefly: Antimalarial activity against Plasmodium berghei ANKA infected in Swiss albino mice (Mus musculus) assessed as mean survival time at 8 mg/kg/day, perorally for 4 days measured after 28 days. Format: functional, organism-based. In a few lines: as §3
The subject of data set [9] is Plasmodium berghei. Put plainly: Antimalarial activity against Plasmodium berghei ANKA infected in Swiss albino mice (Mus musculus) assessed as suppression of parasitemia at 50 mg/kg/day, perorally for 4 days. It counts as functional. The note with it: route oral. In a few lines: as §3
Data set [10] deals with Plasmodium berghei. Put plainly: Antimalarial activity against Plasmodium berghei ANKA infected in Swiss albino mice (Mus musculus) assessed as mean survival time at 25 mg/kg/day, perorally for 4 days measured after 28 days. Conditions: route oral. Format: functional. In a few lines:
(§4)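 Peters 4-day suppressive test in male Swiss albino mice (18–20 g), groups of five. Mice inoculated intraperitoneally with P. berghei ANKA-infected erythrocytes from a donor mouse. Oral dosing began 4 h later and was given once daily on days 0–3. Vehicle controls received the suspending solvent. Mean survival time was taken from deaths over a 28-day observation period.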

Data set [11] concerns Plasmodium berghei. Put plainly: Antimalarial activity against Plasmodium berghei ANKA infected in Swiss albino mice (Mus musculus) assessed as mean survival time at 50 mg/kg/day, perorally for 4 days measured after 28 days. Format: functional. The note with it: route oral. The gist of the method: as §4
The subject of data set [12] is Plasmodium berghei. Briefly: Antimalarial activity against Plasmodium berghei ANKA infected in Swiss albino mice (Mus musculus) assessed as suppression of parasitemia at 25 mg/kg/day, perorally for 4 days. Format: functional. The note with it: route oral. The gist of the method:
as §3

As usually defined, the IC50 is the concentration needed to halve the response being measured. Take `Cc1ccccc1C1CC(c2ccc(O)cc2)=NN1C(=O)c1cccnc1` (centres undefined): the selectivity ratio came out at 17.8 in data set [1] and 29 in [3]. In addition, the IC50 amounted to 2430 µM in [2], 0.0625 µM in data set [4] and 0.102 µM in [5]. In [6], this compound displayed an MNTC at 72 h of 1810 nM.

For the compound `O=C(c1cccnc1)N1N=C(c2ccc(O)cc2)CC1c1cccc([N+](=O)[O-])c1` (centres undefined), the selectivity ratio in data set [1] turned out to be 8.85; in data set [3] it was 35.2. Further, the values for the IC50 in data set [2], in data set [4] and in data set [5] were 2070 µM, 0.106 µM and 0.423 µM, respectively. This compound also returned an MNTC at 72 h in [6] of 3750 nM.

For `CCOc1ccc(C2CC(c3ccc(O)cc3)=NN2C(=O)c2cccnc2)cc1OC` (centres undefined), the selectivity ratio was 16.6 in data set [1] and 47.5 in data set [3]. This compound also had an IC50 in data set [2] of 2390 µM. In data set [6], this compound gave an MNTC at 72 h of 3560 nM.

Regarding `Cc1ccc(C2CC(c3ccc(O)cc3)=NN2C(=O)c2cccnc2)cc1` (centres undefined), the selectivity ratio in data set [1] is 24.6; in [3], 39.4. Moreover, the 50% inhibitory concentration (IC50) came to 1570 µM in data set [2], 0.0555 µM in [4] and 0.0887 µM in [5]. In addition, the MNTC at 72 h in data set [6] is 2190 nM.

In data set [2], `CCN(CC)CCCC(C)Nc1ccnc2cc(Cl)ccc12.O=P(O)(O)O.O=P(O)(O)O` (centres undefined) [CHLOROQUINE PHOSPHATE] yielded an IC50 of 1890 µM. Moreover, the Activity in [7] is listed as 100%. The outcome in data set [8] was Active. For the same compound, the MNTC at 72 h in data set [6] worked out at 66200 nM.

Consider `COc1cc(C2CC(c3ccc(O)cc3)=NN2C(=O)c2cccnc2)cc(OC)c1OC` (centres undefined), for which the Activity in data set [9] was 43.7%; in data set [10], 9 days; in data set [11], 11 days; in [12], 32.78%. For the same compound, the selectivity ratio in data set [1] turned out to be 19.5; in data set [3], 31.2. The values for the IC50 in data set [2], in data set [4] and in data set [5] were 1700 µM, 0.0265 µM and 0.0425 µM, respectively. Besides, the MNTC at 72 h in data set [6] was 828 nM.

In the case of `COc1ccc(Br)cc1C1CC(c2ccc(O)cc2)=NN1C(=O)c1cccnc1` (centres undefined), the selectivity ratio in [1] stood at 11; in data set [3], 53.7. The IC50 is 1890 µM in data set [2], 0.0495 µM in data set [4] and 0.242 µM in [5]. The compound also yielded an MNTC at 72 h in data set [6] of 2660 nM.

Regarding `O=C(c1cccnc1)N1N=C(c2ccc(O)cc2)CC1c1ccc(Cl)cc1Cl` (centres undefined), the Activity in [9] was determined as 68.93%; in data set [10], 11.6 days; in data set [11] it was 13.2 days; in data set [12], 60.55%. Besides, the selectivity ratio in data set [1] worked out at 18.4; in [3] it was 33.3. Also, the IC50 in data set [2] was 1530 µM; in data set [4], 0.0375 µM; in data set [5] it was 0.068 µM. The same compound had an MNTC at 72 h in [6] of 1250 nM.

In the case of `O=C(c1cccnc1)N1N=C(c2ccc(O)cc2)CC1c1ccccc1Br` (centres undefined), the Activity in data set [9] was found to be 47.52%; in data set [10], 9 days; in data set [11], 10.3 days; in [12], 34.98%. In addition, the selectivity ratio in data set [1] is 59.6; in [3], 140. Further, the IC50 was 1820 µM in data set [2], 0.0272 µM in data set [4] and 0.064 µM in data set [5]. The MNTC at 72 h in data set [6] came to 3810 nM.

`O=C(c1cccnc1)N1N=C(c2ccc(O)cc2)CC1c1ccccc1` (centres undefined): the results for the selectivity ratio in data set [1] and in data set [3] were 14.4 and 61.7, respectively. For the same compound, the IC50 in data set [2] worked out at 1580 µM; in data set [4], 0.0304 µM; in [5] it was 0.131 µM. In addition, in [6], the MNTC at 72 h worked out at 1880 nM.

In the case of `O=C(c1cccnc1)N1N=C(c2ccc(O)cc2)CC1c1cccc(Br)c1` (centres undefined), the selectivity ratio in [1] worked out at 39; in [3], 118. The IC50 is 2060 µM in data set [2], 0.026 µM in data set [4] and 0.0786 µM in [5]. Further, the MNTC at 72 h in [6] came out at 3060 nM.
